Data as given in ChEMBL document CHEMBL1132442, “Preparation and characterization of novel trans-[PtCl(2)(amine)(isopropylamine)] compounds: cytotoxic activity and apoptosis induction in ras-transformed cells” (J Med Chem, 1999).
pIC50: −log10 of the molar value.

Tests used:
HL-60 = test: Cytotoxicity against human promyelocytic leukemia cell line HL-60 (obtained by MTT assay).; type: functional, cell-based
Method in brief: (§1)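 MTT survival assay: compounds added to cultured cells at final 0–200 μM, read 24 h later by absorbance at 520 nm. IC50 from plots of % survival versus concentration (μM). Quadruplicate experiments. Compound stocks 1 mg/mL in PBS, freshly prepared.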

Vero [1] = test: Cytotoxicity against […] cell line VERO(obtained by MTT assay).; type: functional, cell-based, Chlorocebus sabaeus; method in brief: as §1
HeLa = test: Cytotoxicity against human cervix epithelial carcinoma cell line HeLa (obtained by MTT assay).; type: functional, cell-based; method in brief: as §1
PAM212 [2] = test: Cytotoxicity against normal murine keratinocytes Pam212 (obtained by MTT assay).; type: functional, cell-based, Mus musculus; method in brief: as §1
Jurkat = test: Cytotoxicity against human acute T-cell leukemia cell line JURKAT (obtained by MTT assay).; type: functional, cell-based; method in brief: as §1
PAM212 [3] = test: Cytotoxicity against murine keratinocytes transformed with the H-ras oncogene Pam212-ras (cis-DDP resistant) (obtained by MTT assay).; type: functional, cell-based, Mus musculus; method in brief: as §1
Vero [4] = test: Cytotoxicity against […] cell line VERO (obtained by MTT assay).; type: functional, cell-based, Chlorocebus sabaeus; method in brief: as §1

Substance	pIC50 (HL-60)	pIC50 (Vero [1])	pIC50 (HeLa)	pIC50 (PAM212 [2])	pIC50 (Jurkat)	pIC50 (PAM212 [3])	pIC50 (Vero [4])
TRANSPLATIN	4.30	3.83	4.05	3.91	4.66	3.79	–
Trans-[PtCl2(isopropylamine)(propylamine)]	4.70	4.28	4.37	4.30	5.30	4.49	–
Trans-[PtCl2(dimethylamine)isopropylamine)] (tdmaipa)	4.77	–	4.49	4.25	5.30	5.22	4.33
Trans-[PtCl2(butylamine)(isopropylamine)]	4.74	4.34	4.46	4.15	5.15	4.68	–
CISPLATIN	4.60	4.30	4.42	3.94	5.15	3.81	–
